Data set [1] has as its system PBMC. The experiment in a line: Drug level in human phytohemagglutininin-activated PBMC assessed as apricitabine triphosphate level at 2.6 uM after 24 hrs. It counts as ADME, cell-based. The procedure, abridged: (§1)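 Single healthy donor PBMC from Ficoll-type separation with hypotonic erythrocyte lysis, cultured in RPMI 1640 + 10% heat-inactivated FBS and stimulated 72 h with PHA-M 5 μg/ml plus IL-2 10 U/ml. Seeded at 0.75 × 10⁶ cells/ml and exposed 24 h to 2.6 μM ³H-labelled nucleoside alone. Cells washed cold, extracted in 60% methanol, analysed by C18 reverse-phase HPLC (7.5 mM NaH2PO4, pH 6.8) with online radioactivity detection. Parent and MP/DP/TP expressed as μM (1 pmol/10⁶ cells ≈ 1 μM).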

Data set [2] concerns PBMC. The experiment in a line: Drug level in human phytohemagglutininin-activated PBMC at 2.6 uM after 24 hrs. It counts as ADME, cell-based. The procedure, abridged: as §1
In data set [3] the test system is Human immunodeficiency virus. The experiment in a line: Antiviral activity against HIV in PBMCs assessed as inhibition of viral replication. It counts as functional, organism-based. The note with it: Human immunodeficiency virus 1.
The test system of data set [4] is PBMC. The experiment in a line: Drug level in human resting PBMC at 2.6 uM after 24 hrs. It counts as ADME, cell-based. An outline of the steps: (§2)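 Unstimulated PBMC from a single healthy donor, cultured in RPMI 1640 + 10% heat-inactivated FBS, seeded at 1.0 × 10⁶ cells/ml and incubated 24 h with 2.6 μM ³H-labelled nucleoside alone. Cold PBS washes, 60% methanol extraction at −20°C overnight, C18 reverse-phase HPLC (7.5 mM sodium dihydrogen phosphate, pH 6.8) with online radiodetection. Intracellular parent, MP, DP, TP reported as μM (1 pmol/10⁶ cells ≈ 1 μM).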

Data set [5] concerns Human immunodeficiency virus. The experiment in a line: Antiviral activity against HIV in T cells assessed as inhibition of viral replication. It counts as functional, organism-based. The note with it: Human immunodeficiency virus 1, T-cell.
The test system of data set [6] is PBMC. The experiment in a line: Drug level in human resting PBMC assessed as apricitabine diphosphate level at 2.6 uM after 24 hrs. It counts as ADME, cell-based. An outline of the steps:
as §2

In data set [7] the test system is PBMC. The experiment in a line: Drug level in human phytohemagglutininin-activated PBMC assessed as apricitabine monophosphate level at 2.6 uM after 24 hrs. It counts as ADME, cell-based. The procedure, abridged:
as §1

The test system of data set [8] is PBMC. The experiment in a line: Drug level in human resting PBMC assessed as apricitabine monophosphate level at 2.6 uM after 24 hrs. It counts as ADME, cell-based. The procedure, abridged:
as §2

Data set [9] concerns PBMC. The experiment in a line: Drug level in human phytohemagglutininin-activated PBMC assessed as apricitabine diphosphate level at 2.6 uM after 24 hrs. It counts as ADME, cell-based. An outline of the steps: as §1
Data set [10] deals with PBMC. The experiment in a line: Drug level in human resting PBMC assessed as apricitabine triphosphate level at 2.6 uM after 24 hrs. It counts as ADME, cell-based. The procedure, abridged: as §2
The test system of data set [11] is Human immunodeficiency virus 1. The experiment in a line: Antiviral activity against HIV1 with reverse transcriptase M184V mutation in human phytohemagglutininin-activated PBMC assessed as inhibition of viral replication. It counts as functional, organism-based. The procedure, abridged: (§3)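 PBMC from one healthy donor, stimulated 3 days with PHA (5 μg/ml) plus IL-2 (10 U/ml), infected with HIV-1 M184V at MOI 0.02 for 3 h at 37°C, washed, 2 × 10⁵ cells/well into drug-containing medium. Half the medium renewed with drug at day 4. Day 7 supernatant RT activity measured on poly(rA)(dT) with [³H]dTTP. Triplicates.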

Data set [12] relates to PBMC. The experiment in a line: Drug level in human resting PBMC assessed as Lamivudine diphosphate level at 2.6 uM after 24 hrs. It counts as ADME, cell-based. The procedure, abridged: as §2
The test system of data set [13] is Human immunodeficiency virus 1. The experiment in a line: Antiviral activity against HIV1 with reverse transcriptase M184V mutation in human phytohemagglutininin-activated PBMC assessed as inhibition of viral replication at 200 uM. It counts as functional. The procedure, abridged: as §3
For data set [14], the system named is Human immunodeficiency virus 1. The experiment in a line: Antiviral activity against HIV1 with reverse transcriptase M184V mutation in human phytohemagglutininin-activated PBMC assessed as inhibition of viral replication at 60 uM. It counts as functional. An outline of the steps:
as §3

For data set [15], the system named is PBMC. The experiment in a line: Drug level in human phytohemagglutininin-activated PBMC assessed as Lamivudine monophosphate level at 2.6 uM after 24 hrs. It counts as ADME, cell-based. An outline of the steps:
as §1

Data set [16] concerns PBMC. The experiment in a line: Drug level in human resting PBMC assessed as Lamivudine triphosphate level at 2.6 uM after 24 hrs. It counts as ADME, cell-based. The procedure, abridged:
as §2

Data set [17] concerns PBMC. The experiment in a line: Drug level in human resting PBMC assessed as Lamivudine monophosphate level at 2.6 uM after 24 hrs. It counts as ADME, cell-based. The procedure, abridged: as §2
Data set [18] deals with PBMC. The experiment in a line: Drug level in human phytohemagglutininin-activated PBMC assessed as Lamivudine diphosphate level at 2.6 uM after 24 hrs. It counts as ADME, cell-based. The procedure, abridged:
as §1

Data set [19] has as its system PBMC. The experiment in a line: Drug level in human phytohemagglutininin-activated PBMC assessed as Lamivudine triphosphate level at 2.6 uM after 24 hrs. It counts as ADME, cell-based. An outline of the steps: as §1

This is an account of results in ChEMBL document CHEMBL1155156, “In vitro interactions between apricitabine and other deoxycytidine analogues” (Antimicrob Agents Chemother, 2007).

As a reminder, the EC50 is the concentration at which the effect is half-maximal. The EC90 is the point of the concentration-response curve where the effect stands at 90%. The term inhibition denotes how much of the control response was suppressed.

For `Nc1ccn([C@H]2CO[C@@H](CO)S2)c(=O)n1` [APRICITABINE], the Drug uptake with PBMC [1] stood at 0.54 µM; in the data set with PBMC [2], 1.19 µM; with PBMC [4], 0.39 µM; with PBMC [6], 0.58 µM; with PBMC [7], 0.23 µM; with PBMC [8], 0.11 µM. Moreover, the Drug uptake with PBMC [9] was 0.69 µM; in the data set on PBMC [10] it was 0.33 µM. The 50% effective concentration (EC50) in [3] was 100 nM; in data set [5], 1000 nM; in [11] it was 1900 nM. Further, in data set [11], the EC90 was determined as 11900 nM.

Regarding `Nc1ccn([C@@H]2CS[C@H](CO)O2)c(=O)n1` [LAMIVUDINE], the Drug uptake turned out to be 1.01 µM in the data set with PBMC [12]; 0.18 µM in the data set on PBMC [2]; 0.52 µM in the data set on PBMC [15]; 0.1 µM in the data set with PBMC [4]; 0.73 µM in the data set with PBMC [16]; 0.12 µM in the data set with PBMC [17]. The Drug uptake in the data set on PBMC [18] is 1.66 µM; with PBMC [19] it was 0.66 µM. Moreover, in data set [13], the inhibition at 200 µM was 45%. The inhibition at 60 µM in [14] amounted to 45%. Also, the 50% effective concentration (EC50) in data set [11] was determined as 68000 nM.
